Assay results: ChEMBL document CHEMBL3751740, “New MKLP-2 inhibitors in the paprotrain series: Design, synthesis and biological evaluations” (Bioorg Med Chem, 2016)

Experiments:
[1] = molecular target: T1, Kinesin-like protein KIF23 (Homo sapiens) (UniProt Q02241); experiment: Inhibition of porcine brain microtubule-stimulated human recombinant GST-tagged MKLP1 ATPase activity at 15 uM by microplate reader in presence of Mg2+ ATP relative to control
T1 sequence (whole entry): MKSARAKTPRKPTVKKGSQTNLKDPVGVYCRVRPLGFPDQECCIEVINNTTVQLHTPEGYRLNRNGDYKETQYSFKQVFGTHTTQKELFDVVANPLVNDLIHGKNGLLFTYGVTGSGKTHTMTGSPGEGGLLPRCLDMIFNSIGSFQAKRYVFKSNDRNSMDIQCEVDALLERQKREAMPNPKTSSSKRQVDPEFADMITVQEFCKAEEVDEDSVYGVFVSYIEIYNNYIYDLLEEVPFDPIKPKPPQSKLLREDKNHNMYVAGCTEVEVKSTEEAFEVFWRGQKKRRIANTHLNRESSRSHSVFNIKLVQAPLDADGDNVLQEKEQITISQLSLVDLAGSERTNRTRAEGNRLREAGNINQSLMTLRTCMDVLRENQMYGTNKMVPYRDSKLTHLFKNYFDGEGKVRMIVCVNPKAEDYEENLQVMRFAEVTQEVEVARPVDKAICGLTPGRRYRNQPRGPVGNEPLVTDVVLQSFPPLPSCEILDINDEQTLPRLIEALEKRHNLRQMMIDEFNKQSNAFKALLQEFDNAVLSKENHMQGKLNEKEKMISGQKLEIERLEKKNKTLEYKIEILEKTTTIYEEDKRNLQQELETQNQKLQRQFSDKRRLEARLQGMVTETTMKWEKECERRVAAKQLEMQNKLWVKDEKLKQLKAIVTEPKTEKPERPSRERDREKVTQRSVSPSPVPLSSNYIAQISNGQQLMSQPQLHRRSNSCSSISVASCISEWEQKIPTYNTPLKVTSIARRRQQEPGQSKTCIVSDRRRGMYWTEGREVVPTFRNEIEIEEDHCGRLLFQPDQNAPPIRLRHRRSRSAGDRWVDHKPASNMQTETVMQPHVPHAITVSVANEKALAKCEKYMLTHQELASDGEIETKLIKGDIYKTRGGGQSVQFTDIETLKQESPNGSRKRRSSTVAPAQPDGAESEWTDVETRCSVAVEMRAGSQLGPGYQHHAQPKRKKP
In short: (§1)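 Each kinesin motor domain was tested against MT-stimulated ATPase at 22 °C in triplicate, with compounds at 15 µM. Buffer was 7.5 mM PIPES-NaOH pH 7.0 with MgCl2, Taxol, ELIPA reagents and 1.25 mg/mL MTs. Reactions were started with 1 mM Mg2+ATP and read kinetically at 360 nm. Monastrol and AMP-PNP (1 mM) were the controls.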

[2] = molecular target: T2, Kinesin-like protein KIF3C (Homo sapiens) (UniProt O14782); experiment: Inhibition of porcine brain microtubule-stimulated human recombinant GST-tagged KIF3C ATPase activity at 15 uM by microplate reader in presence of Mg2+ ATP relative to control; in short: as §1
T2 sequence (whole entry): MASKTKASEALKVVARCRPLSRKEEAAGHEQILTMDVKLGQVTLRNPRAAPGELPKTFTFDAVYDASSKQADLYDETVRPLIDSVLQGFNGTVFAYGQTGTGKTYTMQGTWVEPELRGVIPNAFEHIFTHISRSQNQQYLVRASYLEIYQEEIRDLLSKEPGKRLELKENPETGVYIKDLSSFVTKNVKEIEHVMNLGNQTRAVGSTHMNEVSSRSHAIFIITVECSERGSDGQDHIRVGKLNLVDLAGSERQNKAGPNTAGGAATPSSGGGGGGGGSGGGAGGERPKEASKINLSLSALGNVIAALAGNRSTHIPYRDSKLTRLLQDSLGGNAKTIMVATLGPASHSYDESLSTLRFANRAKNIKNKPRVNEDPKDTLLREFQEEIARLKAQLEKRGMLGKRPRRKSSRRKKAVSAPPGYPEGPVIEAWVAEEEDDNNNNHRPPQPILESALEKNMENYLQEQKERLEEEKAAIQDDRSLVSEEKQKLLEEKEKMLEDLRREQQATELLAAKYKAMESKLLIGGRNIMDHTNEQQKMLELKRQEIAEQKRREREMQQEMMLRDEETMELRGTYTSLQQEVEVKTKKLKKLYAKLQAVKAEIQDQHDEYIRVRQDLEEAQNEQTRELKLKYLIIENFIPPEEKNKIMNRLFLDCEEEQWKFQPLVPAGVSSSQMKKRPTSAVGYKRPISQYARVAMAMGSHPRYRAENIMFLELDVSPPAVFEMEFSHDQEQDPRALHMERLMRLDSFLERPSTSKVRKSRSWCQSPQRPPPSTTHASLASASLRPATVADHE

Row | Structure (SMILES) | inhibition [1] | inhibition [2]
1 | CCOC(=O)C1=C(C)NC(=S)NC1c1cccc(O)c1 (configuration not stated) | < 20% | < 20%
2 | COc1cccc2[nH]cc(/C(C#N)=C/c3cccnc3)c12 | < 20% | < 20%
3 | N#C/C(=C\c1cccnc1)c1c[nH]c2ccc(OCc3ccccc3)cc12 | < 20% | < 20%
4 | COc1ccc2[nH]cc(/C(C#N)=C/c3cccnc3)c2c1 | < 20% | < 20%
5 | COc1ccc2c(/C(C#N)=C/c3cccnc3)c[nH]c2c1 | < 20% | < 20%
6 | N#C/C(=C\c1ccc2c(c1)OCO2)c1c[nH]c2ccccc12 | < 20% | < 20%
